This is an account of results in ChEMBL document CHEMBL1133088 (J Med Chem, 2000).

Series [1] is described as follows: Equilibrium association constant interacting with unilamellar vesicles of electroneutral in PBS buffer at pH 7.4. The class given is ADME. The essentials:
(§1)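 Fluorescence anisotropy titration of 1 uM total drug with small unilamellar vesicles (DMPC or DMPG) in PBS, pH 7.4, 37 °C. SUVs were sonicated from 10 mg/mL lipid stocks and annealed 30 min at 37 °C; DMPG pH was readjusted to 7.4. Readings were taken about 0.5–1 min after mixing. K came from least-squares slopes of double-reciprocal plots (1/bound fraction vs 1/[lipid]).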

The nature of series [2]: Half life in human blood. The class given is ADME, organism-based. As to conditions: whole blood. The essentials:
(§2)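 Lactone-ring hydrolysis of 1 uM drug at 37 °C and pH 7.4, incubated in PBS, in PBS containing physiologically relevant HSA or albumin-free red blood cells, or in whole human blood. Isocratic acetonitrile/2% triethylamine acetate (pH 5.5) at 1 mL/min; lactone eluted near 7.0 min, carboxylate near 2.0 min.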

Series [3] can be described thus: Half life of compound in PBS suspension. The class given is ADME. The gist of the method: as §2
Series [4] can be described thus: Half life of compound in PBS with HSA suspension. The class given is ADME. As to conditions: human, HSA (human serum albumin) in PBS. The gist of the method:
as §2

Series [5] in a line: Equilibrium association constant interacting with unilamellar vesicles of negatively charged DMPG in PBS buffer at pH of 7.4 and 37 degrees celsius. The class given is ADME. Conditions: pH 7.4. The gist of the method: as §1
The nature of series [6]: Half life for of compound in PBS with RBC suspension. The class given is ADME. Conditions: RBC (red blood cell) suspension in PBS. The gist of the method:
as §2

Series [7] in a line: % lactone at different intervals of time in PBS suspension. The class given is ADME. Conditions: buffer. The essentials: as §2
Series [8] in a line: % lactone at different intervals of time in PBS with RBC suspension. The class given is ADME. Conditions: erythrocytes. The gist of the method:
as §2

The species entered for series [9] is Homo sapiens. Put plainly: % lactone at different intervals of time in human blood. The class given is ADME, organism-based. The gist of the method:
as §2

Series [10] is described as follows: % lactone at different intervals of time in PBS with HSA suspension. The class given is ADME. Conditions: human, buffer. The essentials:
as §2

Series [11] has as its system Tumor Cell line. The experiment in a line: Mean GI50 against variety of human tumor cell lines. The class given is functional. The essentials: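 NCI tumour cell panel: 5000–40 000 cells/well preincubated 24 h at 37 °C, then exposed 48 h (5% CO2) to five 10-fold dilutions from DMSO stocks. Highest well concentration in routine testing was 10^-4 M. Growth was read by sulforhodamine B protein staining.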

In series [12] the test system is U-87 MG. The experiment in a line: Inhibition of tumor growth at day 28 postimplantation after administration of 10 mg/kg/day in nude mouse U87 glioma subcutaneous model system. The class given is functional, U-87MG ATCC. Conditions: sc, 672 h.
The subject of series [13] is U-87 MG. The experiment in a line: Inhibition of tumor growth at day 28 postimplantation after administration of 3 mg/kg/day in nude mouse U87 glioma subcutaneous model system. The class given is functional, U-87MG ATCC. Conditions: sc, 672 h.
The nature of series [14]: Inhibition against MDA-MB-435 S human breast cancer cells in the absence of albumin. The class given is functional, cell-based. The gist of the method:
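Read-out was sulforhodamine B, which stains protein in cells and cell fragments still attached to the dish bottom, including dying or dead attached cells. IC50 was derived from the cell survival profiles.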

Series [15] relates to MDA-MB-435. The experiment in a line: Inhibition against MDA-MB-435 human breast cancer cells in the absence of HSA. The class given is functional, cell-based. The gist of the method: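 MDA-MB-435 S human breast cancer cells exposed to drug with or without added HSA. Viability was read after a 3-day growth assay by sulforhodamine B staining of protein remaining attached to the dish.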

For series [16], the system named is MDA-MB-435. The experiment in a line: Inhibition against MDA-MB-435 human breast cancer cells in the presence of 1 mg/mL HSA.

Consider `CCc1c2c(nc3ccc(O)cc13)-c1cc3c(c(=O)n1C2)COC(=O)[C@]3(O)CC` [7-ETHYL-10-HYDROXYCAMPTOTHECIN], for which, in series [1], the KDMPC is 260 M⁻¹. Further, the half-life (commonly the time in which the quantity being followed falls by half) in [2] was 32 min; in series [3], 20.9 min; in series [4], 36.1 min; in series [6] it was 24.4 min. The KDMPG in [5] worked out at 160 M⁻¹. Further, the figures for the Lactone in [7], in [8] and in series [9] were 15.3%, 37.5% and 19.5%, respectively.
`CC[C@@]1(O)C(=O)OCc2c1cc1n(c2=O)Cc2cc3c(CN(C)C)c(O)ccc3nc2-1` [TOPOTECAN] had a KDMPC in series [1] of 10 M⁻¹. The same compound showed a KDMPG in series [5] of 50 M⁻¹.
`CC[C@@]1(O)C(=O)OCc2c1cc1n(c2=O)Cc2c-1nc1ccc(O)cc1c2[Si](C)(C)CCCCl`: in series [1], the KDMPC stood at 2200 M⁻¹. Besides, the half-life in [2] is 65.3 min; in series [3], 29.5 min; in series [4], 48 min; in series [6], 67.7 min. Moreover, in series [5], the KDMPG came out at 1200 M⁻¹. The Lactone in [7] came to 11.3%; in [10], 17.2%; in series [8] it was 50.2%; in [9], 17.8%.
Consider `CC[C@@]1(O)C(=O)OCc2c1cc1n(c2=O)Cc2cc3cc(O)ccc3nc2-1` [HYDROXYCAMPTOTHECIN], for which the GI50 (as a rule, the concentration at which growth is held to half of that of the control) in [11] was 36 nM.
In turn, `CC[C@@]1(O)C(=O)OCc2c1cc1n(c2=O)Cc2c-1nc1ccc(O)cc1c2[Si](C)(C)C(C)(C)C` [AR-67] yielded a KDMPC in series [1] of 2500 M⁻¹. For the same compound, the half-life came out at 31.8 min in series [3], 119 min in series [4] and 51.4 min in series [6] (human). This compound yielded a KDMPG in [5] of 2800 M⁻¹. Moreover, the Lactone in [7] was 10.2%; in [10], 10.5%; in series [8] it was 41.4%; in series [9] it was 30.5%. Also, in series [12], the inhibition in vivo (usually how much of the control response was suppressed) at 10 mg/kg/day is 73%. For the same compound, the inhibition in vivo at 3 mg/kg/day in series [13] worked out at 61%. In series [11], this compound gave a GI50 of 21 nM. Besides, 14 nM corresponded to half-maximal inhibition in series [14] (IC50).
Take `CC[C@@]1(O)C(=O)OCc2c1cc1n(c2=O)Cc2c-1nc1ccccc1c2[Si](C)(C)CCCCl`: the KDMPC in series [1] is 2800 M⁻¹. The half-life in [2] was determined as 85.6 min; in series [3] it was 23.3 min; in [4], 16 min; in series [6], 59.7 min. This compound displayed a KDMPG in series [5] of 2500 M⁻¹. In addition, the Lactone in [7] is reported as 12%; in series [10], 2.7%; in [8] it was 43.4%; in [9], 2.2%.
For the compound `CC[C@@]1(O)C(=O)OCc2c1cc1n(c2=O)Cc2cc3ccccc3nc2-1` [CAMPTOTHECIN], the KDMPC in series [1] worked out at 100 M⁻¹. In addition, the half-life turned out to be 11.9 min in series [4] and 30.8 min in series [6]. The compound also showed a KDMPG in [5] of 100 M⁻¹. For the same compound, the Lactone was 17% in series [7], < 0.5% in [10], 34.6% in series [8] and 5.3% in [9]. In addition, the IC50 (commonly the midpoint of a concentration-inhibition curve) in series [15] stood at 15 nM; in series [16] it was 375 nM. In [11], this compound came in with a GI50 of 44 nM.
Take `CC[C@@]1(O)C(=O)OCc2c1cc1n(c2=O)Cc2c-1nc1ccccc1c2[Si](C)(C)C(C)(C)C`: the KDMPC in [1] stood at 15500 M⁻¹. The half-life in series [2] came to 71 min; in series [3] it was 27.9 min; in series [4] it was 46.3 min; in series [6], 79.4 min. Besides, in series [5], the KDMPG is 16000 M⁻¹. The Lactone in series [7] is recorded as 12.2%; in series [10], 0.1%; in [8] it was 59.4%; in series [9] it was 1%.
